Assay results as given in ChEMBL document CHEMBL1148744, “Synthesis and antiviral and cytostatic evaluations of the new C-5 substituted pyrimidine and furo[2,3-d]pyrimidine 4',5'-didehydro-L-ascorbic acid derivatives” (J Med Chem, 2007).
≈ marks a conversion by molar mass, not a printed value.

Columns and labels:
[1] = Cytotoxicity against human HEL cells assessed as alteration in cell morphology; format: cell-based
In short: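 Confluent human embryonic lung (HEL) fibroblast cultures were exposed to a range of compound concentrations. Cells were examined microscopically for any detectable change in normal morphology. The minimum cytotoxic concentration (MCC) was the lowest concentration causing such a change.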

[2] = Cytotoxicity against human HEL cells assessed as reduction of cell growth; format: cell-based
In short: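 HEL cells were seeded at 5 × 10^3 cells/well and allowed to proliferate for 24 h. Medium with graded compound concentrations was then added, followed by 3 days at 37 °C. Cell number was counted with a Coulter counter.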

Human betaherpesvirus 5 [3] = test: Antiviral activity against CMV AD169 in human HEL cells after 7 days; format: functional, organism-based; conditions: Human betaherpesvirus 5, AD169, HEL, 168 h
In short: (§1)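 Confluent HEL fibroblasts were infected at 100 PFU per well. After 2 h, residual virus was removed and cells were kept in MEM with serial compound concentrations for 7 days at 37 °C. Cytopathogenicity or plaques were scored microscopically after ethanol fixation and Giemsa staining.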

Human betaherpesvirus 5 [4] = test: Antiviral activity against CMV Davis in human HEL cells after 7 days; format: functional, organism-based; conditions: Human betaherpesvirus 5, Davis, 168 h; in short: as §1
Human alphaherpesvirus 3 [5] = test: Antiviral activity against thymidine kinase-positive VZV OKA in human HEL cells after 7 days; format: functional, organism-based; conditions: Human alphaherpesvirus 3, OKA, 168 h
Human alphaherpesvirus 3 [6] = test: Antiviral activity against thymidine kinase deficient VZV 07/1 in human HEL cells after 7 days; format: functional, organism-based; conditions: Human alphaherpesvirus 3, 07/1, HEL, 168 h
[7] = system: Vesicular stomatitis virus; test: Antiviral activity against VSV in HeLa cells assessed as reduction of virus-induced cytopathogenicity; format: functional
Human respirovirus 3 = test: Antiviral activity against Parainfluenza 3 virus in Vero cells assessed as reduction of virus-induced cytopathogenicity; format: functional
[8] = system: Mammalian orthoreovirus 1; test: Antiviral activity against Reovirus 1 in Vero cells assessed as reduction of virus-induced cytopathogenicity; format: functional
Human alphaherpesvirus 2 = test: Antiviral activity against HSV2 G in HEL cells assessed as reduction of virus-induced cytopathogenicity; format: functional; conditions: Human alphaherpesvirus 2, G
[9] = system: Respiratory syncytial virus; test: Antiviral activity against RSV in HeLa cells assessed as reduction of virus-induced cytopathogenicity; format: functional; conditions: human respiratory syncytial virus
Sindbis virus = test: Antiviral activity against Sindbis virus in Vero cells assessed as reduction of virus-induced cytopathogenicity; format: functional
Coxsackievirus B4 = test: Antiviral activity against Coxsackie virus B4 in Vero cells assessed as reduction of virus-induced cytopathogenicity; format: functional; conditions: Enterovirus B
Punta Toro virus = test: Antiviral activity against Punta Toro virus in Vero cells assessed as reduction of virus-induced cytopathogenicity; format: functional
Human alphaherpesvirus 1 = test: Antiviral activity against HSV1 KOS in HEL cells assessed as reduction of virus-induced cytopathogenicity; format: functional; conditions: Human alphaherpesvirus 1, KOS

SMILES: Nc1ccn(C[C@@H](CO)OCP(=O)(O)O)c(=O)n1 [CIDOFOVIR]
- MCC [1]: ≥ 1270 µM
- CC50 [2]: 133 µM
- EC50 (Human betaherpesvirus 5 [3]): 0.67 µM
- EC50 (Human betaherpesvirus 5 [4]): 0.67 µM

SMILES: Cc1ccc(C#Cc2cn(C/C=C3\OC(=O)C(OCc4ccccc4)=C3OCc3ccccc3)c(=O)[nH]c2=O)cc1
- MCC [1]: 60 µM

SMILES: CCCCCc1cc2cn(C/C=C3\OC(=O)C(OCc4ccccc4)=C3OCc3ccccc3)c(=O)nc2o1
- MCC [1]: 100 µM

SMILES: CCCCc1ccc(-c2cc3cn(C/C=C4\OC(=O)C(OCc5ccccc5)=C4OCc4ccccc4)c(=O)nc3o2)cc1
- MCC [1]: ≥ 20 µM

SMILES: CCCCCC#Cc1cn(C/C=C2\OC(=O)C(OCc3ccccc3)=C2OCc2ccccc2)c(=O)[nH]c1=O
- MCC [1]: 20 µM

SMILES: CCCCC#Cc1cn(C/C=C2\OC(=O)C(OCc3ccccc3)=C2OCc2ccccc2)c(=O)[nH]c1=O
- MCC [1]: ≥ 100 µM

SMILES: CCCCCc1ccc(-c2cc3cn(C/C=C4\OC(=O)C(OCc5ccccc5)=C4OCc4ccccc4)c(=O)nc3o2)cc1
- MCC [1]: ≥ 20 µM

SMILES: CCCCCCc1cc2cn(C/C=C3\OC(=O)C(OCc4ccccc4)=C3OCc3ccccc3)c(=O)nc2o1
- MCC [1]: 100 µM

SMILES: CCCCCC(O)C#Cc1cn(C/C=C2\OC(=O)C(OCc3ccccc3)=C2OCc2ccccc2)c(=O)[nH]c1=O (stereo unspecified)
- MCC [1]: ≥ 100 µM

SMILES: CCCCCCCCc1cc2cn(C/C=C3\OC(=O)C(OCc4ccccc4)=C3OCc3ccccc3)c(=O)nc2o1
- MCC [1]: 100 µM

SMILES: CCCCCc1ccc(C#Cc2cn(C/C=C3\OC(=O)C(OCc4ccccc4)=C3OCc3ccccc3)c(=O)[nH]c2=O)cc1
- MCC [1]: ≥ 4 µM

SMILES: O=c1[nH]c(=O)n([C@H]2C[C@H](O)[C@@H](CO)O2)cc1/C=C/Br [BRIVUDINE]
- MCC [1]: ≥ 1200 µM
- CC50 [2]: 270 µM
- EC50 (Human alphaherpesvirus 3 [5]): 0.014 µM
- EC50 (Human alphaherpesvirus 3 [6]): 168 µM
- MIC [7]: > 250 µM
- MIC (Human respirovirus 3): > 250 µM
- MIC [8]: > 250 µM
- MIC (Human alphaherpesvirus 2): 10 µM (≈ 3.33 µg/mL)
- MIC [9]: > 250 µM
- MIC (Sindbis virus): > 250 µM
- MIC (Coxsackievirus B4): > 250 µM
- MIC (Punta Toro virus): > 250 µM

SMILES: O=C1O/C(=C\Cn2cc(C#Cc3ccc(Br)cc3)c(=O)[nH]c2=O)C(OCc2ccccc2)=C1OCc1ccccc1
- MCC [1]: ≥ 4 µM

SMILES: Cc1ccc(-c2cc3cn(C/C=C4\OC(=O)C(OCc5ccccc5)=C4OCc4ccccc4)c(=O)nc3o2)cc1
- MCC [1]: 100 µM

SMILES: Nc1ncnc2c1ncn2C[C@H](O)CO [(S)-DHPA]
- MIC [7]: > 250 µM
- MIC (Human respirovirus 3): 50 µM (≈ 10.5 µg/mL)
- MIC [8]: 250 µM (≈ 52.3 µg/mL)
- MIC [9]: > 250 µM
- MIC (Sindbis virus): > 250 µM
- MIC (Coxsackievirus B4): > 250 µM
- MIC (Punta Toro virus): > 250 µM

SMILES: O=C1O/C(=C\Cn2cc3cc(CCc4ccccc4)oc3nc2=O)C(OCc2ccccc2)=C1OCc1ccccc1
- MCC [1]: 100 µM

SMILES: C#CCCCc1cc2cn(C/C=C3\OC(=O)C(OCc4ccccc4)=C3OCc3ccccc3)c(=O)nc2o1
- MCC [1]: > 100 µM

SMILES: Nc1nc2c(ncn2COCCO)c(=O)[nH]1 [ACYCLOVIR]
- MCC [1]: > 1780 µM
- CC50 [2]: 545 µM
- MIC (Human alphaherpesvirus 2): 0.4 µM (≈ 0.0901 µg/mL)

SMILES: CCCCCCC#Cc1cn(C/C=C2\OC(=O)C(OCc3ccccc3)=C2OCc2ccccc2)c(=O)[nH]c1=O
- MCC [1]: 20 µM

SMILES: CCCCCC(O)c1cc2cn(C/C=C3\OC(=O)C(OCc4ccccc4)=C3OCc3ccccc3)c(=O)nc2o1 (stereo unspecified)
- MCC [1]: ≥ 100 µM

SMILES: CCCCc1ccc(C#Cc2cn(C/C=C3\OC(=O)C(OCc4ccccc4)=C3OCc3ccccc3)c(=O)[nH]c2=O)cc1
- MCC [1]: 60 µM

SMILES: CCCCc1cc2cn(C/C=C3\OC(=O)C(OCc4ccccc4)=C3OCc3ccccc3)c(=O)nc2o1
- MCC [1]: 20 µM

SMILES: Nc1nc2c(ncn2COC(CO)CO)c(=O)[nH]1 [GANCICLOVIR]
- MCC [1]: ≥ 1580 µM
- CC50 [2]: 262 µM
- EC50 (Human betaherpesvirus 5 [4]): 2.6 µM
- MIC (Human alphaherpesvirus 1): 0.032 µM (≈ 0.00817 µg/mL)
- MIC (Human alphaherpesvirus 2): 0.0064 µM (≈ 0.00163 µg/mL)

SMILES: C#CCCCC#Cc1cn(C/C=C2\OC(=O)C(OCc3ccccc3)=C2OCc2ccccc2)c(=O)[nH]c1=O
- MCC [1]: ≥ 20 µM

SMILES: CCCCCCCCC#Cc1cn(C/C=C2\OC(=O)C(OCc3ccccc3)=C2OCc2ccccc2)c(=O)[nH]c1=O
- MCC [1]: 100 µM

SMILES: O=C1O/C(=C\Cn2cc3cc(-c4ccc(Br)cc4)oc3nc2=O)C(OCc2ccccc2)=C1OCc1ccccc1
- MCC [1]: ≥ 20 µM

SMILES: NC(=O)c1ncn([C@@H]2O[C@H](CO)[C@@H](O)[C@H]2O)n1 [RIBAVIRIN]
- MIC [7]: > 250 µM
- MIC (Human respirovirus 3): 150 µM (≈ 36.6 µg/mL)
- MIC (Human alphaherpesvirus 1): 250 µM (≈ 61.1 µg/mL)
- MIC [8]: 150 µM (≈ 36.6 µg/mL)
- MIC (Human alphaherpesvirus 2): 250 µM (≈ 61.1 µg/mL)
- MIC [9]: 150 µM (≈ 36.6 µg/mL)
- MIC (Sindbis virus): > 250 µM
- MIC (Coxsackievirus B4): > 250 µM
- MIC (Punta Toro virus): 250 µM (≈ 61.1 µg/mL)
